According to ChEMBL document CHEMBL3244378, “Antiestrogens and antiestrogen metabolites: preparation of tritium-labeled (+/-)-cis-3-[p-(1,2,3,4-tetrahydro-6-methoxy-2-phenyl-1-naphthyl)phenoxyl]-1,2-propanediol (U-23469) and characterization and synthesis of a biologically important metabolite” (J Med Chem, 1979):

What was measured:
[1] = biological target: T1, Estrogen receptor (Rattus norvegicus) (UniProt P06211); experiment: Displacement of [3H]-estradiol from estrogen receptor in rat uterine cytosol at 10^-4 to 10^-10 M after 16 hrs relative to estradiol; details: Uterus
T1 sequence (whole entry): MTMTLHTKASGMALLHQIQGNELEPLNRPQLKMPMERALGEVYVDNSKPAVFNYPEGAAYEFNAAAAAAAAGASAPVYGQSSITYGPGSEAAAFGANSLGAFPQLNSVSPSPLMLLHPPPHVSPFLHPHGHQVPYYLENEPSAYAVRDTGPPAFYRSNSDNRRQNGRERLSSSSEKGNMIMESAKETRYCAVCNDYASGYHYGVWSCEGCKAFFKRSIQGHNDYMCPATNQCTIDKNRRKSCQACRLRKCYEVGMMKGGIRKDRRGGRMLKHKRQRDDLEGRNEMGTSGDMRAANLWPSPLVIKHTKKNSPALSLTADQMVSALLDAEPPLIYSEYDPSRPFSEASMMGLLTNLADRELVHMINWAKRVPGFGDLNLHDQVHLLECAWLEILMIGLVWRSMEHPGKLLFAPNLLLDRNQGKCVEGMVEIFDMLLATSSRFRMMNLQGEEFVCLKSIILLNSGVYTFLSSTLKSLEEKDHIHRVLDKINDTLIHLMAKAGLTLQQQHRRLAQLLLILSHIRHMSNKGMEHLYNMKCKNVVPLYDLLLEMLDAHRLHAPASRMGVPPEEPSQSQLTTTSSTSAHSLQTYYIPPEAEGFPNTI

[2] = Drug metabolism in rat uterine nuclear fraction assessed as 1-[p-(2,3-Dihydroxyphenyl)phenyl]-2-phenyl-6-methoxy-1,2,3,4-tetrahydronaphthalene level at 25 ug, sc after 18 hrs by TLC analysis; type: ADME, organism-based; details: in vivo
[3] = Drug uptake in rat estrogen receptor expressing uterine at 25 ug, sc after 13 hrs by high salt sucrose density gradient analysis in presence of unlabeled estradiol; type: ADME, organism-based, Uterus; details: in vivo
In short: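 Rats pretreated 1 h in vivo with 5 μg unlabeled estradiol or saline vehicle, then given 25 μg tritiated antiestrogen sc. Uteri excised; washed 800g nuclear pellet extracted 1 h at 0 °C with buffer containing 0.4 M KCl. Extract charcoal-dextran treated, ¹⁴C ovalbumin and γ-globulin markers added. High-salt sucrose gradients spun 17 h, 4 °C, 270000g; 5S binding read.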

Serum = experiment: Drug metabolism in rat serum assessed as metabolite level at 25 ug, sc after 1 hr by TLC analysis; type: ADME, organism-based; details: in vivo
In short: (§1)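 Immature rats given tritiated antiestrogen, 25 μg sc per rat. At 1 and 13 h, serum was prepared and extracted with ethyl acetate. Uteri were homogenized, the nuclear pellet washed three times, then extracted with ethanol. Extracts were concentrated, run on silica gel TLC in anesthetic ether–ethanol (98:2), and radioactivity counted by liquid scintillation.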

[4] = Drug metabolism in rat uterine nuclear fraction assessed as metabolite level at 25 ug, sc after 1 hr by TLC analysis; type: ADME, organism-based; details: in vivo
In short: as §1

[5] = Drug metabolism in rat uterine nuclear fraction assessed as metabolite level at 25 ug, sc after 13 hrs by TLC analysis; type: ADME, organism-based; details: in vivo
In short: as §1

[6] = Drug metabolism in rat uterine nuclear fraction assessed as 3-(4-((1R,2S)-6-hydroxy-2-phenyl-1,2,3,4-tetrahydronaphthalen-1-yl)phenoxy)propane-1,2-diol level at 25 ug, sc after 18 hrs by TLC analysis; type: ADME, organism-based; details: in vivo
[7] = Drug metabolism in rat uterine nuclear fraction assessed as 1-(p-Hydroxyphenyl)-2-phenyl-6-methoxy-1,2,3,4-tetrahydronaphthalene level at 25 ug, sc after 18 hrs by TLC analysis; type: ADME, organism-based; details: in vivo
[8] = Drug metabolism in rat uterine nuclear fraction assessed as (5R,6S)-5-(4-hydroxyphenyl)-6-phenyl-5,6,7,8-tetrahydronaphthalen-2-ol level at 25 ug, sc after 18 hrs by TLC analysis; type: ADME, organism-based; details: in vivo

Row | SMILES | RBA [1] | other results
1 | CC[C@H](c1ccc(O)cc1)[C@@H](CC)c1ccc(OC)cc1 (relative stereo) | 19.3 | –
2 | COc1ccc2c(c1)CC[C@@H]1[C@@H]2CC[C@]2(C)[C@@H](O)CC[C@@H]12 | 3 | –
3 | COc1ccc2c(c1)CC[C@H](c1ccccc1)[C@@H]2c1ccc(O)cc1 | 0.24 | –
4 | CC[C@H](c1ccc(O)cc1)[C@@H](CC)c1ccc(O)cc1 | 300 | –
5 | Oc1ccc([C@@H]2c3ccc(O)cc3CC[C@@H]2c2ccccc2)cc1 | 29.8 | –
6 | COc1ccc2c(c1)CC[C@H](c1ccccc1)[C@@H]2c1ccc(OCC(O)CO)cc1 (mixture of isomers) | 0.1 | Drug metabolism [2]: metabolite_detected; Drug metabolism [3]: metabolite_detected; Drug metabolism (Serum): metabolite_detected; Drug metabolism [4]: metabolite_detected; Drug metabolism [5]: metabolite_detected; Drug metabolism [6]: metabolite_detected; Drug metabolism [7]: metabolite_detected; Drug metabolism [8]: metabolite_detected
7 | CC[C@H](c1ccc(O)cc1)[C@@H](CC)c1ccc(OCC(O)CO)cc1 (relative stereo) | 6.9 | –
8 | OCC(O)COc1ccc([C@@H]2c3ccc(O)cc3CC[C@@H]2c2ccccc2)cc1 (stereo partly specified) | 39.1 | –
